Results published in article PMC5107128 (Pharmacological research, 2016).

Key:
[1] = cited from earlier work
[2] = cited from earlier work; remark: listed apart in the source
[3] = tested on: WM266-4 cells; experiment: Transwell Matrigel invasion assay; type: cell-based, human
In short: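 25 × 10^4 WM266-4 cells in suspension were treated with 0.16 or 0.32µM test compound; shMT1-MMP cells got recombinant MMP2 at 25ng/ml. Cells were placed in 8-µm-pore inserts, uncoated or coated with growth-factor-reduced Matrigel, with DMEM plus 5% FBS below. After 24 h, cells on the bottom membrane were fixed in 4% formaldehyde and stained with Coomassie. Stain was extracted in 10% acetic acid and read at […], in triplicate. Invasion % = Matrigel/control insert × 100.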

[4] = tested on: MMP2; experiment: Gelatin zymography of conditioned medium; type: cell-based, human; conditions: WM266-4 cells, 0.32 µM
In short: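 WM266-4 cells were treated with 0.32µM test compound or DMSO, and serum-free conditioned medium was collected. Medium was concentrated on a 30K cutoff device, and 10 μg protein was run on 8% SDS-PAGE containing 2 mg/ml gelatin. Gels were washed in 2.5% Triton X-100, then incubated overnight at 37°C in 50 mM Tris-HCl, 5 mM CaCl2, 0.1% Triton X-100, pH 7.8. Gels were Coomassie R250-stained 45 min, then destained.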

[5] = tested on: other MMPs; conditions: cited from earlier work
[6] = tested on: RAC1; experiment: RAC1 activity assay; type: cell-based, human; conditions: WM266-4 cells, 0.32 µM, 24 hours
In short: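 Cells at 70% confluency were serum-starved in DMEM with 0.5% serum for 24 h, then serum-free for a further 24 h. They were lysed in the G-LISA kit buffer. Equal protein amounts were added to Rac1-GTP-binding wells, and active RAC1 was read at OD 490 nm.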

[7] = tested on: melanoma cell lines; experiment: Cell proliferation assay; type: cell-based, human
In short: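 Crystal violet growth assay. Melanoma cells were kept in DMEM with 10% FCS, 1% glutamine and 1% penicillin-streptomycin. They were seeded at 16,000/cm2 in triplicate and treated with 0.32 µM test compound or DMSO vehicle. shMT1-MMP WM266-4 cells received recombinant MMP2 at 25ng/ml. At each time point cells were fixed in 10% buffered formalin and stained with crystal violet. Growth is expressed relative to controls.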

[8] = tested on: WM266-4 cells; experiment: Orthotopic melanoma model: WM266-4 cells intradermally in NOD/SCID mice; type: in vivo
In short: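 Male NOD/SCID mice (5–8 weeks) received 2 × 10^6 luciferase-transduced WM266-4 cells intradermally in dorsal flanks (9 control, 18 treated tumors). Dosing began at about 120 mm3 mean tumor volume: 25 mg/Kg once daily subcutaneously, from 7.5 mg/ml in sterile PBS, filter-sterilized. Tumor volume taken as (w2 × l) × 0.52 and normalized to time 0. Primary tumors resected at day 42. Lung bioluminescence checked twice weekly. Lungs/thymi S100-stained at 30 weeks post-surgery.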

[9] = tested on: WM266-4 cells; experiment: Scratch migration assay; type: cell-based, human
[10] = biological target: MT1-MMP (Homo sapiens, UniProt P50281); experiment: MT1-MMP activity assay; type: cell-based; conditions: WM266-4 cells, 0.32 µM, overnight
In short: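 WM266-4 cells treated overnight with test compound (0.32 µM final). Comparators were a neutralizing antibody (1 μg/ml), recombinant MT1-MMP (0.5 μg/ml) or shMT1-MMP expression. Membranes extracted by three freeze-thaw cycles, sonicated, pelleted (30 min, 13 000 g, 4°C) and resuspended in PBS. Equal protein incubated with fluorogenic substrate Mca-PLGL-Dap(Dnp)-AR-NH2; fluorescence read at Ex/Em […].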

[11] = tested on: prostate cancer; conditions: cited from earlier work
[12] = biological target: T1, MMP2 (Homo sapiens, UniProt P08253); conditions: cited from earlier work
T1 sequence (P08253 110-660): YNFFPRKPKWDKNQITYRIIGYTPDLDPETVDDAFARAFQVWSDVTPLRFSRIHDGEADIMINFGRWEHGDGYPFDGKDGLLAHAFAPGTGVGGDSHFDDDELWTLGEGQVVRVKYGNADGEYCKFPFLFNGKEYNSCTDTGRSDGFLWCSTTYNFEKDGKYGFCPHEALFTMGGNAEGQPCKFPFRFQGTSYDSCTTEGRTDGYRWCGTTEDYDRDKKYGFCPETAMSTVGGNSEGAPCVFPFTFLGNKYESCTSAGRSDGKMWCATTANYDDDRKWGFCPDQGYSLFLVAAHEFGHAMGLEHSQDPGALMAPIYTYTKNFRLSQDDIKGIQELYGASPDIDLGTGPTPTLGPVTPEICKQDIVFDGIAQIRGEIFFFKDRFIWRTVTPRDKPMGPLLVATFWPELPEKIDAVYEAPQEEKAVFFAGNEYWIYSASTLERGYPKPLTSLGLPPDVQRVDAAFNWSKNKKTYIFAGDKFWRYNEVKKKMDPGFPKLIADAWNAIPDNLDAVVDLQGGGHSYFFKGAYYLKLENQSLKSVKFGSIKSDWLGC

[13] = WM266-4 cells, recombinant MMP2 25ng/ml

Nc1ccc(Oc2ccc(S(=O)(=O)CC3CS3)cc2)cc1 (stereo not shown) [ND-322]
crossing of the blood/brain barrier [1]: cross the blood/brain barrier | tolerability in a model of wound healing [2]: well tolerated | invasion capacity of WM266-4 melanoma cells ([3]; 0.16 and 0.32 µM, 24 hours, dose dependent): inhibited significantly | MMP2 activation by gelatin zymography [4]: inhibited MMP2 activation | inhibition of other MMPs [5]: does not inhibit or poorly inhibits | activity of the small GTPase RAC1 [6]: reduce the activity | cell growth of several melanoma cell lines ([7]; 0.32 µM): inhibited cell growth | tumor growth compared to controls ([8]; 25 mg/Kg/day subcutaneously, NOD/SCID mice): reduced tumor growth significantly | body weight over time ([8]; 25 mg/Kg/day, NOD/SCID mice): maintained their weight | tolerability of treatment ([8]; 25 mg/Kg/day, NOD/SCID mice): well tolerated | mice presenting with tumor cells in the lungs (lung metastasis) ([8]; 30 weeks post-surgery, control animals 90%): 40% | motility (migration) of WM266-4 melanoma cells ([9]; 0.16 and 0.32 µM, dose dependent): inhibited significantly | MT1-MMP activity [10]: as effective as antibody neutralization and knockdown

O=S(=O)(CC1CS1)c1ccc(Oc2ccccc2)cc1 (stereo not shown) [SB-3CT, reference compound]
crossing of the blood/brain barrier [1]: cross the blood/brain barrier | bone metastasis in a xenograft model of prostate cancer [11]: effectively prevent bone metastasis

TIMP1: tissue inhibitor of matrix metalloproteinase (TIMP)1
residence time bound to MMP2 [12]: 6.9 min

B1: recombinant active MMP2: recombinant active MMP2 added to cells at 25ng/ml (protein, UniProt P08253 110-660, looked up)
72 kDa type IV collagenase: YNFFPRKPKWDKNQITYRIIGYTPDLDPETVDDAFARAFQVWSDVTPLRFSRIHDGEADIMINFGRWEHGDGYPFDGKDGLLAHAFAPGTGVGGDSHFDDDELWTLGEGQVVRVKYGNADGEYCKFPFLFNGKEYNSCTDTGRSDGFLWCSTTYNFEKDGKYGFCPHEALFTMGGNAEGQPCKFPFRFQGTSYDSCTTEGRTDGYRWCGTTEDYDRDKKYGFCPETAMSTVGGNSEGAPCVFPFTFLGNKYESCTSAGRSDGKMWCATTANYDDDRKWGFCPDQGYSLFLVAAHEFGHAMGLEHSQDPGALMAPIYTYTKNFRLSQDDIKGIQELYGASPDIDLGTGPTPTLGPVTPEICKQDIVFDGIAQIRGEIFFFKDRFIWRTVTPRDKPMGPLLVATFWPELPEKIDAVYEAPQEEKAVFFAGNEYWIYSASTLERGYPKPLTSLGLPPDVQRVDAAFNWSKNKKTYIFAGDKFWRYNEVKKKMDPGFPKLIADAWNAIPDNLDAVVDLQGGGHSYFFKGAYYLKLENQSLKSVKFGSIKSDWLGC
rescue of cell invasion in cells expressing shMT1-MMP [3, 13]: rescued | rescue of cell growth in cells expressing shMT1-MMP [7, 13]: did not rescue cell growth | rescue of cell motility in cells expressing shMT1-MMP ([9]; WM266-4 cells, recombinant MMP2 25ng/ml, 24 hours): rescued
